Active and inactive are the calls of the source. No cut-off for these calls is given here.

The source of these data is ChEMBL document CHEMBL4680083, “Identification of Tricyclic Agonists of Sphingosine-1-phosphate Receptor 1 (S1P) Employing Ligand-Based Drug Design” (J Med Chem, 2016).

One data set deals with Rattus norvegicus. In words: Antiarthritic activity in Lewis rat model of Complete Freund's adjuvant-induced arthritis assessed as inhibition in paw swelling at 0.1 to 1 mg/kg, po qd administered for 21 days after CFA injection and measured weekly three times upto day 21 by water displacement plethysmometry. The data set is classed as functional, organism-based. As to conditions: dose 0.1-1 mg/kg, time 21.0 day. Summed up:
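Male Lewis rats, 200−225 g, n = 8 per group. Immunized at the tail base with 100 μL of 10 mg/mL ground Mycobacterium butyricum in incomplete Freund's adjuvant. Oral dosing once daily in PEG300 vehicle from the day of immunization for 21 days, at 0.03, 0.1 or 1.0 mg/kg. Dexamethasone 0.1 mg/kg PO QD as positive control. Paw volume by water displacement plethysmometry, day 7 to day 21.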

Data set [1] is described as follows: Permeability of compound at pH 7.7 by PAMPA. The following applies: read-out: permeability. The data set is classed as ADME. In general terms: In PAMPA a lipid-coated filter parts donor from acceptor wells.
Data set [2] has as its target Sphingosine 1-phosphate receptor 1 (Homo sapiens, UniProt P21453). In words: Agonist activity at human S1P1 assessed as stimulation of cAMP accumulation. The data set is classed as functional. (In general: Cyclic AMP is a second messenger, typically raised through Gs and lowered through Gi signalling.)
The next data set deals with T1, Cytochrome P450 2B6 (Homo sapiens, UniProt P20813).
T1 sequence (P20813 whole entry): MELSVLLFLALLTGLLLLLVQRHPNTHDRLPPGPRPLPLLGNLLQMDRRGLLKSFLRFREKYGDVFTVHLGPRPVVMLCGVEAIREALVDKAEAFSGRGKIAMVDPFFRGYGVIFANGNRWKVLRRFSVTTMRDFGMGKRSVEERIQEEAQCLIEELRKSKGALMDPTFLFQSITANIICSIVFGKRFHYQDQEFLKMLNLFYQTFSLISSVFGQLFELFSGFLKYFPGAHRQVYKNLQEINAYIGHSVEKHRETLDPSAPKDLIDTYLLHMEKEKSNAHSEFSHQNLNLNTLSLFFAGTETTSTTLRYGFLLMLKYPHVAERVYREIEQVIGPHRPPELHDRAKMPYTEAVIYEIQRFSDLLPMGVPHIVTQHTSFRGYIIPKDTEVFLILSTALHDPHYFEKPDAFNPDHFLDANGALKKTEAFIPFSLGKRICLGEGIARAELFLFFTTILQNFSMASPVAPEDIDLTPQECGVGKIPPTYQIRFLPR
In words: Inhibition of CYP2B6 (unknown origin). Type of data set: ADME.

Data set [3] can be described thus: Clearance in cynomolgus monkey at 0.5 mg/kg, po or 0.5 mg/kg, iv. The data set is classed as ADME, organism-based, Macaca fascicularis. As to conditions: in vivo.
The next data set concerns the target Cytochrome P450 2D6 (Homo sapiens, UniProt P10635). The data set is described as follows: Inhibition of CYP2D6 (unknown origin). The data set is classed as ADME.
Data set [4] can be described thus: Half-life in rat at 1 mg/kg, po or 1 mg/kg, iv. Type of data set: ADME, organism-based. As to conditions: in vivo.
The nature of data set [5]: Volume of distribution at steady state in mouse at 5 mg/kg, po or 2 mg/kg, iv. The following applies: in vivo, read-out: Vdss. The data set is classed as ADME, organism-based.
The nature of data set [6]: Volume of distribution at steady state in cynomolgus monkey at 0.5 mg/kg, po or 0.5 mg/kg, iv. The data set is classed as ADME, organism-based, Macaca fascicularis. The following applies: in vivo, read-out: Vdss.

Sphingosine 1-phosphate receptor 1, sequence (P21453 whole entry): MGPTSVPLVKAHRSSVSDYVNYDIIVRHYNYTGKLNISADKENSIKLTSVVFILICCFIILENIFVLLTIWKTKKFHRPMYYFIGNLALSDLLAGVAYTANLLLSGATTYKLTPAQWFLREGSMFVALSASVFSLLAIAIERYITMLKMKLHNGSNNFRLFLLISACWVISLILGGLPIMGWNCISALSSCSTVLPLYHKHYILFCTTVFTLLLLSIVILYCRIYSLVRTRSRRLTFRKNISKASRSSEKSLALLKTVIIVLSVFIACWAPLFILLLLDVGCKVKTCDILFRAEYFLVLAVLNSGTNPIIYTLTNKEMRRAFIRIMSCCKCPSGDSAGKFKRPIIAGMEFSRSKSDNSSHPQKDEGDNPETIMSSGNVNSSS
Cytochrome P450 2D6, sequence (P10635 whole entry): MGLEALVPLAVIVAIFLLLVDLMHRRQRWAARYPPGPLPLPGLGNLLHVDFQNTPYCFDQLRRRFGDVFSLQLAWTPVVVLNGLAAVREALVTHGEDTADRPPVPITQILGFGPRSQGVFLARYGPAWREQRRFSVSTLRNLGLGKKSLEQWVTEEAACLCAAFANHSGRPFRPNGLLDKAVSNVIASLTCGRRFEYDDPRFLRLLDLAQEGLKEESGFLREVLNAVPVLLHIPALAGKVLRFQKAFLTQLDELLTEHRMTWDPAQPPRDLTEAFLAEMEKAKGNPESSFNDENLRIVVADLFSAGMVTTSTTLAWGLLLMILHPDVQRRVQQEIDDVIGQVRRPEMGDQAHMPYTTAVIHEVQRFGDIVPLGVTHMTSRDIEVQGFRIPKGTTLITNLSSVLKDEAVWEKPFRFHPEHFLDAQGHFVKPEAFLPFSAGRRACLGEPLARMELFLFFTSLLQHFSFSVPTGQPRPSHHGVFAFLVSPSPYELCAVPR

As to `O=C(O)C1CN(Cc2ccc3c(c2)CCc2c-3noc2-c2onc(-c3ccccc3)c2C(F)(F)F)C1`, the outcome in the data set on Rattus norvegicus was Active. Moreover, in data set [1], the Papp came out at 28 ×10⁻⁶ cm/s. The half-maximal effective concentration (EC50) in data set [2] stood at 32 pM. Also, the IC50 against Cytochrome P450 2B6 and on Cytochrome P450 2D6 was > 40 µM each time. The same compound showed a clearance in data set [3] of 2.4 mL/min/kg. The half-life in data set [4] was 7.9 h. Besides, the Vd in data set [5] came to 2.2 L/kg; in data set [6], 3.6 L/kg.

By EC50 is commonly meant the midpoint of the concentration-response curve. In general, IC50 refers to the concentration at which inhibition is half-maximal. What is called half-life is how long it takes for the measured level to halve.
